For 28 molecules, IC50, Activity and Ki results are on record in ChEMBL document CHEMBL1687878, “Synthesis and biological evaluation of substituted (thieno[2,3-d]pyrimidin-4-ylthio)carboxylic acids as inhibitors of human protein kinase CK2” (Eur J Med Chem, 2011).

Some results are limits rather than exact numbers.

As usually defined, the IC50 is the concentration that inhibits the measured activity by half. For orientation: Ki means the equilibrium dissociation constant of an inhibitor or competing ligand from its target.

For one assay, the target named is Casein kinase II (Homo sapiens, UniProt P19784+P67870+P68400). The experiment in a line: Inhibition of recombinant human CK2 activity assessed as [gamma-32P]ATP incorporation into substrate peptide after 20 mins in presence of 50 uM ATP. In kind it is protein-complex assay. An outline of the steps: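 Radiometric assay with 10 units of recombinant human CK2 in 20 mM Tris-HCl pH 7.5, 50 mM KCl, 10 mM MgCl2. It used 50 µM ATP plus γ-32P ATP (specific activity 100 µCi/µM) and serially diluted inhibitor, run 20 min at 30 °C. The reaction was stopped with 10% phosphoric acid, spotted on phosphocellulose paper, washed with 1% phosphoric acid and Cherenkov-counted. Percent inhibition was taken relative to the DMSO no-inhibitor control, and IC50 was derived from the dilution series.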
Casein kinase II, sequence (P67870 whole entry): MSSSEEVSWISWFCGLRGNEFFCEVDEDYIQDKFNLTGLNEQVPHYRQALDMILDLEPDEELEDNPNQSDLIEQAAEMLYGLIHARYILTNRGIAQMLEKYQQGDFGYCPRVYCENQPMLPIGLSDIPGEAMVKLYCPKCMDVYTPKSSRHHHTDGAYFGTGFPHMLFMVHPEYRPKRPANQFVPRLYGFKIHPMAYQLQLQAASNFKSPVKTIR
Casein kinase II, sequence (P68400 whole entry): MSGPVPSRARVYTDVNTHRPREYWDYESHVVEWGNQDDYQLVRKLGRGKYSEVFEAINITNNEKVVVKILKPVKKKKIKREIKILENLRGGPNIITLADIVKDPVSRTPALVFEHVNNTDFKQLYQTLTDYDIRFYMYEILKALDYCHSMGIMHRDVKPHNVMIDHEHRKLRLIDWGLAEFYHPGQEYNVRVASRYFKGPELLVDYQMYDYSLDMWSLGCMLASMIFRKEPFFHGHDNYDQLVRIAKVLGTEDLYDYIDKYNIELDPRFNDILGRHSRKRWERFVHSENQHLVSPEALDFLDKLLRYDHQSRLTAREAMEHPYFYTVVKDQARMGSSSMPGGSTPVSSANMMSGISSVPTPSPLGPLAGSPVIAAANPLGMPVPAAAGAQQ
Casein kinase II, sequence (P19784 whole entry): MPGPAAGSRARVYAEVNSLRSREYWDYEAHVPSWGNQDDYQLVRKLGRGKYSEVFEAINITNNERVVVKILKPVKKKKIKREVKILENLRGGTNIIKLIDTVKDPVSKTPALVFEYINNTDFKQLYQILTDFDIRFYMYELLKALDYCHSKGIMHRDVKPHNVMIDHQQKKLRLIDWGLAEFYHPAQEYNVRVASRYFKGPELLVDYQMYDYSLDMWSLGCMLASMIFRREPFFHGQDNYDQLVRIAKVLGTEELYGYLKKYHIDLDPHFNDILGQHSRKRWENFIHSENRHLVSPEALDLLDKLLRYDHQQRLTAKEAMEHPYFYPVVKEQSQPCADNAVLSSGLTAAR

Assay [1] addresses Angiopoietin-1 receptor (Homo sapiens) (UniProt Q02763). The experiment in a line: Inhibition of recombinant human Tie2 kinase assessed as residual activity at 10 uM in presence of 100 uM ATP. In outline:
(§1)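 Inhibitor was tested at 10 µM with a final ATP of 100 µM. Residual activity is expressed as a percentage of the control without inhibitor.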

The target of assay [2] is Fibroblast growth factor receptor 1 (Homo sapiens) (UniProt P11362). The experiment in a line: Inhibition of recombinant human FGFR1 kinase assessed as residual activity at 10 uM in presence of 100 uM ATP. In outline:
as §1

The target of assay [3] is Hepatocyte growth factor receptor (Homo sapiens) (UniProt P08581). The experiment in a line: Inhibition of recombinant human Met kinase assessed as residual activity at 10 uM in presence of 100 uM ATP. An outline of the steps: as §1
Hepatocyte growth factor receptor (Homo sapiens), sequence (P08581 whole entry): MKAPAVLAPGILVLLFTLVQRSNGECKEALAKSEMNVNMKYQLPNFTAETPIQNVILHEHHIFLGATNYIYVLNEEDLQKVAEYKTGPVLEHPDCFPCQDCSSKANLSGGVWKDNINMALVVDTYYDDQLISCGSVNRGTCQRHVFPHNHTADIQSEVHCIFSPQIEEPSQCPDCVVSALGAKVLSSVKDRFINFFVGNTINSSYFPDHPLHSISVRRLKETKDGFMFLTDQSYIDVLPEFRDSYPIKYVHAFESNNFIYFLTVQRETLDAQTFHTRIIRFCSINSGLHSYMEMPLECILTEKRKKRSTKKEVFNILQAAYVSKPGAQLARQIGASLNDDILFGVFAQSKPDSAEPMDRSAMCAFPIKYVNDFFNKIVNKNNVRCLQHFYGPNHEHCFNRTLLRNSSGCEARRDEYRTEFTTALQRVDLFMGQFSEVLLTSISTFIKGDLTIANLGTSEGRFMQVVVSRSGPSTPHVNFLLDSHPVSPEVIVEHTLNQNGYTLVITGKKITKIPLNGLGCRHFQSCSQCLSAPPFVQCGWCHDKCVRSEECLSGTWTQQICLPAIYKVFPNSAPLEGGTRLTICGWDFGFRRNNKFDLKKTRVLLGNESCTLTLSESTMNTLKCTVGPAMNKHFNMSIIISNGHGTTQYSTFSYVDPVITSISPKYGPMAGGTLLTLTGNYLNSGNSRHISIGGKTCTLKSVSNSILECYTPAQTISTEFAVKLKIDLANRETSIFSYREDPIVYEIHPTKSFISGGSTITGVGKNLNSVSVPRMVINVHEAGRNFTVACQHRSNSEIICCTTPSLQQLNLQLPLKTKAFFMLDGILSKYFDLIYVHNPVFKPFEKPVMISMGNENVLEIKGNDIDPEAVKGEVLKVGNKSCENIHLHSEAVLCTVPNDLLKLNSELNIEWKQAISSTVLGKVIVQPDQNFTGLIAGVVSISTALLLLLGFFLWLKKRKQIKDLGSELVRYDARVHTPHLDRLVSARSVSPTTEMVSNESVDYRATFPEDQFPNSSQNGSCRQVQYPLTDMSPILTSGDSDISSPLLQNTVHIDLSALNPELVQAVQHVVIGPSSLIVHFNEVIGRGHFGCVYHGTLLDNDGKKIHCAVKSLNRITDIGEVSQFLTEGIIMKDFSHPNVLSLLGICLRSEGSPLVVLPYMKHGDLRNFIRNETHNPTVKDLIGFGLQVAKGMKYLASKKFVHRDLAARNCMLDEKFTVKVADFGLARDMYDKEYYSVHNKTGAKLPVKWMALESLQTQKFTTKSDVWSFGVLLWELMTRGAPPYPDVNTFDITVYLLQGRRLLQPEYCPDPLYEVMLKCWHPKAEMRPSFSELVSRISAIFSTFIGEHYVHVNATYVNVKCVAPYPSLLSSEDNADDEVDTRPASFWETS
Assay [4] deals with Rho-associated protein kinase 1 (Homo sapiens) (UniProt Q13464). Nature of the assay: Inhibition of recombinant human Rock1 kinase assessed as residual activity at 10 uM in presence of 100 uM ATP. In outline: as §1
Assay [5] deals with T1, Aurora kinase A (Homo sapiens) (UniProt O14965).
T1 sequence (whole entry): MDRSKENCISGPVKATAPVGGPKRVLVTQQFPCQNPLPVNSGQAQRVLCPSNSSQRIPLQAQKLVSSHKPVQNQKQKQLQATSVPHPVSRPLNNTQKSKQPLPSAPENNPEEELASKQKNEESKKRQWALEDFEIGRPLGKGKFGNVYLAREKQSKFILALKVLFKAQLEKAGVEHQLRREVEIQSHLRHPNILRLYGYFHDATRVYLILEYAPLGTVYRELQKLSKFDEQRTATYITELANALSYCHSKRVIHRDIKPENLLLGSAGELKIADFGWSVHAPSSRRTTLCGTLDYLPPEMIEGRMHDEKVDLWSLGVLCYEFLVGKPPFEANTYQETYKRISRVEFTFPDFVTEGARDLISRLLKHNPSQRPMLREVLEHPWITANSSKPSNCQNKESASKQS
The experiment in a line: Inhibition of recombinant human Aurora A kinase assessed as residual activity at 10 uM in presence of 100 uM ATP. In outline: as §1

Assay [6] addresses Mitogen-activated protein kinase 10 (Homo sapiens) (UniProt P53779). Nature of the assay: Inhibition of recombinant human Jnk3 kinase assessed as residual activity at 10 uM in presence of 100 uM ATP. In outline: as §1
Assay [7] deals with Casein kinase II (Homo sapiens) (UniProt P67870+P68400+P19784). The experiment in a line: Inhibition of recombinant human CK2 kinase assessed as residual activity at 10 uM in presence of 100 uM ATP. In kind it is protein-complex assay. An outline of the steps:
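CK2 residual activity was measured with 10 µM inhibitor and a final ATP of 100 µM. It is expressed as a percentage of the no-inhibitor control.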

Assay [8] concerns the target T2, Mitogen-activated protein kinase kinase kinase 5 (Homo sapiens) (UniProt Q99683).
T2 sequence (whole entry): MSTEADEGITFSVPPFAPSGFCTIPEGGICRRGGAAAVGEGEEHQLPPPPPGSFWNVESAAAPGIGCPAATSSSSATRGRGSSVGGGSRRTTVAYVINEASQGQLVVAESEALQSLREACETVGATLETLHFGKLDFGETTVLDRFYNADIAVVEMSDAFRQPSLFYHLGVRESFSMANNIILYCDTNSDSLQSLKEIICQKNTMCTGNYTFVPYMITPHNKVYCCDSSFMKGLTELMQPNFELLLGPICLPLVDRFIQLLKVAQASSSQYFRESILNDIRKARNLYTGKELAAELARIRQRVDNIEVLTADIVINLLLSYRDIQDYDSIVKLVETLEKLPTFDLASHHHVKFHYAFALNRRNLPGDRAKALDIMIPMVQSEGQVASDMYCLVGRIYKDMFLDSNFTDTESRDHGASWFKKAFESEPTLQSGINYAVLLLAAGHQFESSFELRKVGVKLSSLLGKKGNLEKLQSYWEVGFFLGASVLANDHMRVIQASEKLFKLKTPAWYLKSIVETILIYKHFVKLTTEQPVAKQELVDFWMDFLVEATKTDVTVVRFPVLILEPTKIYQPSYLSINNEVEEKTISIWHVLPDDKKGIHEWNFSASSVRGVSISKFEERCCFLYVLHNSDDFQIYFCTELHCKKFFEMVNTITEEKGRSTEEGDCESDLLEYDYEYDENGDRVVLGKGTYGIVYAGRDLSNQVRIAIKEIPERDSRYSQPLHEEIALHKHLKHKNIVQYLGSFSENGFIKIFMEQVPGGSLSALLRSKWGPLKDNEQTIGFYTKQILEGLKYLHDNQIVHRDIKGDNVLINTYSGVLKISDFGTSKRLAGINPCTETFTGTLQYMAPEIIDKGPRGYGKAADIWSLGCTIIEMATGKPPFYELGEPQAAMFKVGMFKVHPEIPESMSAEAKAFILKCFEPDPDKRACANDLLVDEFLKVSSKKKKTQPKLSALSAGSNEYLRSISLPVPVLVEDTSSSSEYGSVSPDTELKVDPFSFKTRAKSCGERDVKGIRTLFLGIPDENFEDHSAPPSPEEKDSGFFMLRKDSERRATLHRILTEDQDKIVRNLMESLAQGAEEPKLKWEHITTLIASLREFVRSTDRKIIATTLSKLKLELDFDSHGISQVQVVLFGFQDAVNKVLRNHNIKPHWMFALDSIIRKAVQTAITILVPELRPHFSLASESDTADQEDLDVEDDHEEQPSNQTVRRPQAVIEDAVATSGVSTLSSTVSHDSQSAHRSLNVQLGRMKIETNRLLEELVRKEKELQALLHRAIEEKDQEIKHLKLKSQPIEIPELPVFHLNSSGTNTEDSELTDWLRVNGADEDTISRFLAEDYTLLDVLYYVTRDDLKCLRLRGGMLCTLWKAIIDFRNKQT
The experiment in a line: Inhibition of recombinant human Ask1 kinase assessed as residual activity at 10 uM in presence of 100 uM ATP. In outline:
as §1

The nature of assay [9]: Competitive inhibition of recombinant human CK2 activity by Lineweaver-Burk plot analysis.

Fibroblast growth factor receptor 1 (Homo sapiens), sequence (P11362 22-822 limits assumed): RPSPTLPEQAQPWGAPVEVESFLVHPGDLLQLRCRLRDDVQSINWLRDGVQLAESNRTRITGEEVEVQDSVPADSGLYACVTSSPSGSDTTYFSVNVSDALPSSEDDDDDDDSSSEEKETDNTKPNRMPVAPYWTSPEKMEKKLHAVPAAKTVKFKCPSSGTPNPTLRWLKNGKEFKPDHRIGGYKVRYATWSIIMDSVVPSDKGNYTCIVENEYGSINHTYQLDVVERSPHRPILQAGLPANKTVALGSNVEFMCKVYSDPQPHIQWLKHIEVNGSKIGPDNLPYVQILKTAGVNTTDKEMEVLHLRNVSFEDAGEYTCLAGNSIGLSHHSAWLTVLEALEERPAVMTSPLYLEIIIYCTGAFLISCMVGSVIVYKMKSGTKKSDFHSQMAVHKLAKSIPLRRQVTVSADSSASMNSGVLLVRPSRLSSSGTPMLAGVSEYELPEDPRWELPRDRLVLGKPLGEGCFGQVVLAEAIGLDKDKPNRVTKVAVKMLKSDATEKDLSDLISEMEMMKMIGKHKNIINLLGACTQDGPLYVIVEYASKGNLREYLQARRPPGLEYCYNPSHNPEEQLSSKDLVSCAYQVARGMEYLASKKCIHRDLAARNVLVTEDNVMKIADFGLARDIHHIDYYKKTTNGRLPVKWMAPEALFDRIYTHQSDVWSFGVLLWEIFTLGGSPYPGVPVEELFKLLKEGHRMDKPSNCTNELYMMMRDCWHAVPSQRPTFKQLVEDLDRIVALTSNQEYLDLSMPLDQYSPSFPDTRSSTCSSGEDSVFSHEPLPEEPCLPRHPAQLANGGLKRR
Mitogen-activated protein kinase 10 (Homo sapiens), sequence (P53779 whole entry): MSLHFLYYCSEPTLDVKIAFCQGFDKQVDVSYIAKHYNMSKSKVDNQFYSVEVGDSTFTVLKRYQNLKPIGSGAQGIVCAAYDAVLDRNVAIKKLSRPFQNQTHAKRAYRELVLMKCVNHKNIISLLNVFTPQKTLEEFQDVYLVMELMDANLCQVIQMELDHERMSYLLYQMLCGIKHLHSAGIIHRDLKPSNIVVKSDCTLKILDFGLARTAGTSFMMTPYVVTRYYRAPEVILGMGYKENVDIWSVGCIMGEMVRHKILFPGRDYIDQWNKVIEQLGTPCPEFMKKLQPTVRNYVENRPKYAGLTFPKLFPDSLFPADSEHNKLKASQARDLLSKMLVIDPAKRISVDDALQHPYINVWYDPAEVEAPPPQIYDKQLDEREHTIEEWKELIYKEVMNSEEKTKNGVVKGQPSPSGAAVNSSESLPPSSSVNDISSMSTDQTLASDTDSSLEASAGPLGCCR
Angiopoietin-1 receptor (Homo sapiens), sequence (Q02763 whole entry): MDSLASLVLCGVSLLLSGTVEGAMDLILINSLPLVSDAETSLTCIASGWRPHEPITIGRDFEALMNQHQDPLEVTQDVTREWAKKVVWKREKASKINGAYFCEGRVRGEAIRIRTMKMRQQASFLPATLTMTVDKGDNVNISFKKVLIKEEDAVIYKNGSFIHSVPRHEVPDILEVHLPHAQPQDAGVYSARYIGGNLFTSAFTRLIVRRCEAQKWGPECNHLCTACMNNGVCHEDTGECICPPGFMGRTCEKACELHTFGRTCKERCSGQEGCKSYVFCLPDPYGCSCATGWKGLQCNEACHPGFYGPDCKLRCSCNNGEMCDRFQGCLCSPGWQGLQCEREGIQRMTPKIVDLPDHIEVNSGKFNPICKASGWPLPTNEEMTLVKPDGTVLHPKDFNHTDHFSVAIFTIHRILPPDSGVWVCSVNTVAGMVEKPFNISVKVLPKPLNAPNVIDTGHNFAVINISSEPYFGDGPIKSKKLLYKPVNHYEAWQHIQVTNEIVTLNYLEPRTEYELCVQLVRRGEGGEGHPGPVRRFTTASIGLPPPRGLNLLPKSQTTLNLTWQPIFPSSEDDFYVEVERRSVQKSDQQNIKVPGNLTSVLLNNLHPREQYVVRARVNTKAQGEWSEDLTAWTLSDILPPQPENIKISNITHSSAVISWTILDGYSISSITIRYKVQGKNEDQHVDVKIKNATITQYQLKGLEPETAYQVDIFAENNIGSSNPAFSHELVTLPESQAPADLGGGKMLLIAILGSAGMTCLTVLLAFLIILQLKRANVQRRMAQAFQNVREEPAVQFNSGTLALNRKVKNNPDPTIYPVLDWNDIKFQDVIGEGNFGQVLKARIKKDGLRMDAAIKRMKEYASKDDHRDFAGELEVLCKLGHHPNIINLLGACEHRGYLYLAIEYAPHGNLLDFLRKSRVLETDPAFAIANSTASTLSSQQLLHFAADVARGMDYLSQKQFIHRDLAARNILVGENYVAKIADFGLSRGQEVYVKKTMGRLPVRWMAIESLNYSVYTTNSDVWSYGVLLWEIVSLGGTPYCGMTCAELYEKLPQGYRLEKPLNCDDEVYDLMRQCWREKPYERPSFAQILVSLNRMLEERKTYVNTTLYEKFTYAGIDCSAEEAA

On to `Cc1nc(SCCC(=O)O)c2c3c(sc2n1)CCCC3`, for which the IC50 on Casein kinase II stood at 15.8 µM.
As to `O=C(O)c1ccc(CSc2ncnc3sc4c(c23)CCCC4)cc1`, the IC50 at Casein kinase II is above 33 µM.
With `Cc1cc2c(SCC(=O)O)ncnc2s1`, the IC50 at Casein kinase II came to 4 µM.
For `O=C(O)CCSc1ncnc2scc(-c3ccc(F)cc3)c12`, the IC50 at Casein kinase II stood at 1.2 µM.
Regarding `O=C(O)CSc1ncnc2scc(-c3ccc(Br)cc3)c12`, the half-maximal inhibitory concentration (IC50) at Casein kinase II is 14 µM.
`CC(Sc1ncnc2sc3c(c12)CCCC3)C(=O)O` (stereo not given): the IC50 at Casein kinase II was determined as 17 µM.
On the same count and under the same terms, then `CC(Sc1ncnc2scc(-c3ccccc3)c12)C(=O)O` (stereo not given), with 23 µM; and `O=C(O)CSc1ncnc2scc(-c3ccc(Cl)cc3)c12`, with 32 µM; and `CCC(Sc1ncnc2scc(-c3ccc(C)cc3)c12)C(=O)O` (stereo not given), with above 33 µM.
Consider `CCC(Sc1ncnc2scc(-c3ccc(Cl)cc3)c12)C(=O)O` (stereo not given), for which, at Casein kinase II, the IC50 was above 33 µM.
The same measure, in the same setting: then `CC1CCc2c(sc3ncnc(SC(C)C(=O)O)c23)C1` (stereo not given), with 20 µM.
In the case of `Cc1sc2ncnc(SCC(=O)O)c2c1-c1ccccc1`, the IC50 at Casein kinase II was above 33 µM.
For the molecule `O=C(O)CSc1ncnc2sc(-c3ccccc3)cc12`, the IC50 on Casein kinase II amounted to 1.25 µM.
For `O=C(O)CSc1ncnc2scc(-c3ccccc3)c12`, the IC50 on Casein kinase II amounted to 30 µM.
For the molecule `CCOc1ccc(-c2csc3ncnc(SCCC(=O)O)c23)cc1`, the Activity was determined as 76% in assay [1]; 99% in [2]; 115% in [3]; 115% in [4]; 48% in assay [5]; 94% in assay [6]. Further, the figures for the Activity in assay [7] and in [8] were 0.86% and 100%, respectively. Moreover, at Casein kinase II, the IC50 amounted to 0.125 µM.
In the case of `O=C(O)CCCSc1ncnc2sc3c(c12)CCCC3`, the IC50 at Casein kinase II is above 33 µM.
On to `Cc1ccc(-c2csc3ncnc(SCCC(=O)O)c23)cc1C`, for which the half-inhibitory concentration (IC50) at Casein kinase II was 0.175 µM.
The same measure, in the same setting: then `CC1CCc2c(sc3ncnc(SCC(=O)O)c23)C1` (stereo not given), with 1.78 µM.
Still for that read-out and setting: then `Cc1ccc(-c2csc3ncnc(SC(C)C(=O)O)c23)cc1` (stereo not given), with 31 µM; and `Cc1sc2ncnc(SCc3cccc(C(=O)O)c3)c2c1C`, with 17.8 µM; and `O=C(O)CCSc1ncnc2scc(-c3ccc(Cl)cc3)c12`, with 0.175 µM.
With `Cc1cc2c(SCCC(=O)O)ncnc2s1`, at Casein kinase II, the IC50 stood at 7 µM.
Turning to `Cc1nc(SCCC(=O)O)c2cc(-c3ccccc3)sc2n1`, the IC50 at Casein kinase II came out at 3.5 µM.
On the same count and under the same terms, then `Cc1sc2ncnc(SCCC(=O)O)c2c1C`, with 11.3 µM; and `Cc1sc2ncnc(SC(C)C(=O)O)c2c1C` (stereo not given), with above 33 µM; and `Cc1sc2ncnc(SCC(=O)O)c2c1C`, with 17.8 µM.
On to `Cc1ccc(-c2csc3ncnc(SCCC(=O)O)c23)cc1`, for which the Ki in [9] was determined as 0.04 µM. Also, the Activity in [1] is 70%; in [2], 92%; in assay [3], 114%; in [4], 126%; in [5], 23%; in assay [6], 104%. Further, the figures for the Activity in [7] and in assay [8] were 0.72% and 92%, respectively. In addition, the IC50 on Casein kinase II is 0.1 µM.
On to `CCC(Sc1ncnc2sc3c(c12)CCCC3)C(=O)O` (stereo not given), for which, at Casein kinase II, the IC50 was above 33 µM.
